Source: paper PMC5958747 (Endocrine Connections, 2018)
Marks after values point to notes of the source that are not given here.

Columns and labels:
[1] = tested on: MNU-induced mammary tumours; assay: N-methyl-N-nitrosourea; assay type: in vivo, female Sprague-Dawley rats; conditions: for increase of mammary tumour number in tumour-bearing rats compared with controls: end of study, significant for glargine only; for number of tumours per rat (tumour multiplicity, all rats): including rats bearing no tumour, 15 U/kg/day s.c. 5 days a week, at 6 weeks of treatment, high-fat diet, MNU, mean ± S.E.M., n = 30 per group
[2] = assay type: in vivo, female Sprague-Dawley rats; conditions: for Final body weight: after 6 weeks of 15 U/kg s.c. 5 days per week; for Final body weight / Food intake / Body weight increase: mean ± S.E.M., n = 30; for Food intake: average over the treatment period; for Body weight increase: over 6 weeks of treatment; for blood glucose levels before the injection vs control or detemir groups: over the treatment period, n = 30 per group
Procedure, shortened: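 Female Sprague-Dawley rats on a high-fat diet (40% of calories) from 4 weeks of age were given MNU 485 μmol/kg s.c. 1 week later. Light cycle was shifted to 13:00–01:00 h. At 9 weeks, rats were randomised (n = 30/group) to saline or insulin s.c. at 11:00–12:00 h, 5 days/week, ramped 5→10→15 U/kg. Tail-nick glucometer glucose was taken before and 4 h post-injection three times weekly. Data are mean ± s.e.m., analysed by ANOVA and Waller–Duncan test.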

[3] = tested on: Akt (phospho-Ser473-Akt / total Akt); assay: Western blot of phosphorylated and total Akt in mammary tumours; assay type: in vivo, female Sprague-Dawley rats; conditions: mammary tumours 4 h after last s.c. injection, 15 U/kg
Procedure, shortened: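 High-fat-fed, MNU-treated female Sprague-Dawley rats received saline or insulin s.c. 5 days/week for 6 weeks. Palpable mammary tumours were collected under ketamine/xylazine/acepromazine anaesthesia 4 h after the last injection, halved, and one half was snap-frozen in liquid nitrogen for Western blotting of phosphorylated and total Akt.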

[4] = assay type: in vivo, female Sprague-Dawley rats; conditions: 15 U/kg s.c.; for steady plasma concentrations (unit/L) up to: high-fat-fed rats, n = 6, unmetabolised glargine
[5] = ref not given, cited from earlier work

Substance | increase of mammary tumour number in tumour-bearing rats compared with controls [1] | Final body weight [2] [g] | Food intake [2] [g/day] | Body weight increase [2] | blood glucose levels before the injection vs control or detemir groups [2] | number of tumours per rat (tumour multiplicity, all rats) [1] | ratio of phosphorylated (active) Akt to total Akt vs control group [3] | steady plasma concentrations (unit/L) up to [4] | peak of glucose-lowering action ([4]; insulin-resistant rats, partial recovery of plasma glucose at 9 h) [h] | sustained action after subcutaneous injection in humans ([5]; humans) | sustained action after subcutaneous injection ([5]; species not given, general statement)
NPH: NPH (unmodified human insulin), purchased from Eli Lilly, Canada | approximately doubled | 346 ± 7 | 21.1 ± 1.4 | 98.7 ± 4.5^a g | slightly higher |  |  |  |  |  | 
detemir | approximately doubled | 338 ± 6 | 19.7 ± 0.8 | 80.7 ± 3.9 g |  | 1.4 ± 0.4 | higher | up to 9 h |  |  | 
glargine | 2 fold | 343 ± 5 | 21.1 ± 1.2 | 93.8 ± 4.4 g | slightly higher | 1.5 ± 0.4 | higher | up to 9 h | 1.5 to 4 | over 20 h | up to 24 h
